These results are taken from ChEMBL document CHEMBL2390903, “Anti-tubercular agents. Part 7: a new class of diarylpyrrole-oxazolidinone conjugates as antimycobacterial agents” (Eur J Med Chem, 2013).

This experiment relates to Mycobacterium tuberculosis. Nature of the experiment: Antitubercular activity against rifampicin-resistant Mycobacterium tuberculosis assessed as growth inhibition after 2 to 3 weeks by broth microdilution method. Type of experiment: functional. An outline of the steps:
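Primary screen of all compounds against H37Rv at a single concentration in triplicate by microplate dilution. Actives then went to MIC determination by broth microdilution against H37Rv, rifampicin-resistant and XDR-1 isolates. Plates incubated 2–3 weeks at 37 °C in a CO2 incubator. MIC read visually as absence of growth turbidity. Rifampicin and linezolid served as reference drugs.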
In general terms: Dilution methods test growth across graded concentrations, often in twofold steps.

Values after ≈ are worked out from the molar mass of the structure shown.

Consider `CC(=O)NC[C@H]1CN(c2ccc(N3CCN(Cc4cc(-c5cccc(Cl)c5)n(-c5ccccc5F)c4C)CC3)c(F)c2)C(=O)O1`, for which the MIC is 8 µg/mL (≈ 12.6 µM). As to `CC(=O)NC[C@H]1CN(c2ccc(N3CCN(Cc4cc(-c5ccc(C(C)C)cc5)n(-c5ccc(F)cc5F)c4C)CC3)c(F)c2)C(=O)O1`, the MIC came to 4 µg/mL (≈ 6.06 µM). The value for `Cc1ccccc1-c1cc(CN2CCN(c3ccc(N4C[C@H](Cn5cc(-c6cncn6C)nn5)OC4=O)cc3F)CC2)c(C)n1-c1ccc(F)cc1` was 4 µg/mL (≈ 5.68 µM); that for `Cc1c(CN2CCN(c3ccc(N4C[C@H](Cn5cc(-c6ccccc6)nn5)OC4=O)cc3F)CC2)cc(-c2cccc(Cl)c2)n1-c1ccccc1F` was greater than 16 µg/mL. The value for `Cc1c(CN2CCN(c3ccc(N4C[C@H](Cn5cc(-c6ccccc6)nn5)OC4=O)cc3F)CC2)cc(-c2ccc(Cl)c(F)c2)n1-c1ccc(OC(F)(F)F)cc1` was greater than 16 µg/mL; that for `Cc1ccc(-c2cc(CN3CCN(c4ccc(N5C[C@H](Cn6cc(-c7ccccc7)nn6)OC5=O)cc4F)CC3)c(C)n2-c2ccc(Cl)c(Cl)c2)cc1` was greater than 16 µg/mL; that for `Cc1c(CN2CCN(c3ccc(N4C[C@H](Cn5cc(-c6ccccc6)nn5)OC4=O)cc3F)CC2)cc(-c2ccc(F)cc2F)n1-c1cc(F)ccc1Br` was greater than 16 µg/mL. In the case of `Cc1cccc(-c2cn(C[C@H]3CN(c4ccc(N5CCN(Cc6cc(-c7ccccc7C)n(-c7ccc(F)cc7)c6C)CC5)c(F)c4)C(=O)O3)nn2)c1` it was greater than 16 µg/mL; in that of `CC(=O)NC[C@H]1CN(c2ccc(N3CCN(Cc4cc(-c5ccc(F)cc5F)n(-c5cc(F)ccc5Br)c4C)CC3)c(F)c2)C(=O)O1`, 8 µg/mL (≈ 11.2 µM); in that of `Cc1ccc(-c2cc(CN3CCN(c4ccc(N5C[C@H](Cn6cc(-c7ccccn7)nn6)OC5=O)cc4F)CC3)c(C)n2-c2ccc(Cl)c(Cl)c2)cc1`, 4 µg/mL (≈ 5.32 µM). Consider `Cc1c(CN2CCN(c3ccc(N4C[C@H](Cn5cc(-c6ccccn6)nn5)OC4=O)cc3F)CC2)cc(-c2ccc(Cl)c(F)c2)n1-c1ccc(OC(F)(F)F)cc1`, for which the minimal inhibitory concentration (MIC) stood at 4 µg/mL (≈ 4.97 µM). Turning to `Cc1c(CN2CCN(c3ccc(N4C[C@H](Cn5cc(-c6ccccn6)nn5)OC4=O)cc3F)CC2)cc(-c2ccc(F)cc2F)n1-c1ccc(F)cc1`, the MIC came out at 8 µg/mL (≈ 11.1 µM). As to `Cc1ccccc1-c1cc(CN2CCN(c3ccc(N4C[C@H](Cn5cc(-c6ccccn6)nn5)OC4=O)cc3F)CC2)c(C)n1-c1ccc(F)c(F)c1`, the minimal inhibitory concentration (MIC) worked out at 4 µg/mL (≈ 5.56 µM).

With `Cc1c(CN2CCN(c3ccc(N4C[C@H](Cn5cc(-c6cncn6C)nn5)OC4=O)cc3F)CC2)cc(-c2ccc(C(C)C)cc2)n1-c1ccc(F)cc1F`, the MIC was found to be 8 µg/mL (≈ 10.7 µM). In the case of `Cc1c(CN2CCN(c3ccc(N4C[C@H](Cn5cc(-c6cncn6C)nn5)OC4=O)cc3F)CC2)cc(-c2ccc(F)cc2F)n1-c1ccc(F)cc1` it was 8 µg/mL (≈ 11 µM); in that of `Cc1ccccc1-c1cc(CN2CCN(c3ccc(N4C[C@H](Cn5cc(-c6cncn6C)nn5)OC4=O)cc3F)CC2)c(C)n1-c1ccc(F)c(F)c1`, 8 µg/mL (≈ 11.1 µM). The value for `CC(=O)NC[C@H]1CN(c2ccc(N3CCOCC3)c(F)c2)C(=O)O1` [LINEZOLID] was 2 µg/mL (≈ 5.93 µM); that for `CO[C@H]1/C=C/O[C@@]2(C)Oc3c(C)c(O)c4c(O)c(c(/C=N/N5CCN(C)CC5)c(O)c4c3C2=O)NC(=O)/C(C)=C\C=C\[C@H](C)[C@H](O)[C@@H](C)[C@@H](O)[C@@H](C)[C@H](OC(C)=O)[C@@H]1C` [RIFAMPIN] was greater than 128 µg/mL.

As a reminder, the MIC is the lowest concentration that inhibits growth of the organism.
